Shown are actives, neighbours in structure and some others; about 0.79% of the full set was active somewhere.
G6PDH CS: L. mesenteroides G6PDH inhibition counter-screen; Purified L. mesenteroides G6PDH, diaphorase/resazurin coupled fluorescence, 45 min; inhibition, % at 5 µM; 0.12% of 200,000 active; in the data active means inhibition above about 50%
DTT redox prof: compounds producing H2O2 with reducing agent – biochemical, NIH compound library profiling, artefact control for MLSCN library redox annotation, primary screen; DTT-dependent redox cycling H2O2, phenol red/HRP absorbance; 100% = 100 µM peroxide control, 0% = buffer; activation, % at 10 µM; 0.03% of 200,000 active; AID 878;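 active means activation of at least 50% relative to the plate's high and low controls in the primary single-dose screen; inactive means activation below 50%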;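 further: compound incubated with DTT at 0.8 mM final as the reducing agent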
p97 ATPase inh: human p97 ATPase inhibition; P55072; recombinant p97 ATPase, Kinase-Glo ATP luminescence, 3 h; inhibition, % at 8 µM; 0.42% of 220,000 active; AID 1481; in the data active means inhibition above about 15%;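 further: 0% = DMSO vehicle and 100% = wells lacking enzyme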
Target sequence (P55072 whole entry, looked up): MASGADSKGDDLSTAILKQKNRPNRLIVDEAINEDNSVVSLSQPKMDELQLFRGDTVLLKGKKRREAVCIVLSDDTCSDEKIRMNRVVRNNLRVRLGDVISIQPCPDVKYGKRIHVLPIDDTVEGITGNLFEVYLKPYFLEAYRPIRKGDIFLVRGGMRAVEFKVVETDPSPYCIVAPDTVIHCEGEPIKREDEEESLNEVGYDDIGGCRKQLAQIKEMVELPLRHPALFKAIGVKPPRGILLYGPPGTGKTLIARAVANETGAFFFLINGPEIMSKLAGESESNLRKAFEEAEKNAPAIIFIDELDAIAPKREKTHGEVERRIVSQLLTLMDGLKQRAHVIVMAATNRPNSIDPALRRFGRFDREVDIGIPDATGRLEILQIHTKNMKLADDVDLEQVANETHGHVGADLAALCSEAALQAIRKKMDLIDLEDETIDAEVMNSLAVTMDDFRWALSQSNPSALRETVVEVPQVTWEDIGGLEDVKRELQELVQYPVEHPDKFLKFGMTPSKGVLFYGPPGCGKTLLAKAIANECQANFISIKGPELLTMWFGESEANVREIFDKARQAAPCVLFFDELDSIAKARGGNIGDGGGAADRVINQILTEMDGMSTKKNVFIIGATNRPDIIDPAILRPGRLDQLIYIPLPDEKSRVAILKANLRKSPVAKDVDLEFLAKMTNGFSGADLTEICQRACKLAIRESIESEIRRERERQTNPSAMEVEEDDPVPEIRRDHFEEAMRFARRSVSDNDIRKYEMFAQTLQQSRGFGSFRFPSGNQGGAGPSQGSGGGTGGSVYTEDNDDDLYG
TNAP inh noacc: blocks human TNAP activity with no phosphate acceptor present | P05186 | purified TNAP, CDP-star luminescence, 30 min | inhibition, % at 20 µM | 0.26% of 200,000 active | AID 1012;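 active means tissue-nonspecific alkaline phosphatase inhibition above about 50% at 20 µM in the single-dose screen, limit read from the data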;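 further: 0% = DMSO negative control and 100% = EDTA positive control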
TNAP inh hiacc: blocks human TNAP under high phosphate acceptor concentration; P05186; inhibition, % at 20 µM; AID 1135; purified TNAP, CDP-star luminescence, 1 M DEA; 0.03% of 200,000 active;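 active means over 50% inhibition of tissue-nonspecific alkaline phosphatase at 20 µM in the single-dose screen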;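 further: plate controls were DMSO wells for no effect and EDTA-quenched wells as full inhibition for full effect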
TNAP act hi DEA: activators of human TNAP at high phosphate acceptor concentration; P05186; purified TNAP, CDP-star luminescence, 1 M DEA, 30 min; hits give high values; 0 = EDTA background, 1 = DMSO-only activity; activation factor at 20 µM; 200,000 tested, under 10 active; AID 1136;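 active means activation factor at least 2 at 20 µM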
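Dosing: 20 µM single point. System: human TNAP. Amount: TNAP 1/800 final. Incubation: 30 min, room temperature. Read-out: TNAP activation factor scaled between EDTA and DMSO control wells. Signal: luminescence from CDP-star hydrolysis. Medium: 1 M DEA, pH 9.8, Mg2+, Zn2+. Control set: EDTA negative control, DMSO positive control.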
Numbers without * were called inactive.

For Oc1c(CN2CCN(c3ccccn3)CC2)cc(Cl)c2cccnc12 the results were G6PDH CS -22, DTT redox prof -1, p97 ATPase inh 2, TNAP inh noacc -19, TNAP inh hiacc -4 and TNAP act hi DEA 1.
C=CCOc1c(Br)cc(/C=N/n2c(CC)n[nH]c2=S)cc1Br was read as G6PDH CS 2, DTT redox prof 0, p97 ATPase inh 5, TNAP inh noacc 59*, TNAP inh hiacc 16 and TNAP act hi DEA 0.8.
`O=C(N/N=C/c1ccccc1)c1cc(-c2ccc3c(c2)OCO3)n[nH]1` gave G6PDH CS -18, DTT redox prof 0, p97 ATPase inh 12, TNAP inh noacc 66*, TNAP inh hiacc 6 and TNAP act hi DEA 0.9.
`O=C1CCCC/C1=C\Nc1ccc(C(=O)O)c(O)c1` gave p97 ATPase inh 5.
Cc1ccccc1C(=O)NNC(=O)CSc1nc(-c2ccccc2)cc(=O)[nH]1 was read as G6PDH CS -3, DTT redox prof -2, p97 ATPase inh -1, TNAP inh noacc 75*, TNAP inh hiacc -4 and TNAP act hi DEA 1.
Screening CCn1c(CCC(=O)O)nc2cc(S(=O)(=O)N(C)C)ccc21 returned G6PDH CS 2, DTT redox prof 0, p97 ATPase inh 1, TNAP inh noacc -14, TNAP inh hiacc -7 and TNAP act hi DEA 1.1.
For COc1cccc(/C=N/NC(=O)c2cc(C34CC5CC(CC(C5)C3)C4)[nH]n2)c1 the results were G6PDH CS -37, DTT redox prof 2, p97 ATPase inh 5, TNAP inh noacc 86*, TNAP inh hiacc 6 and TNAP act hi DEA 0.9.
Screening COc1ccc(-c2cc(C(=O)O)nc3ccc4ccccc4c23)cc1OC returned G6PDH CS 8, DTT redox prof -1, p97 ATPase inh 12, TNAP inh noacc -20, TNAP inh hiacc -7 and TNAP act hi DEA 1.1.
CCc1n[nH]c(=S)n1/N=C/c1cc(Br)c(O)c(OC)c1 was read as p97 ATPase inh 4.
COC(=O)c1ccccc1NC(=O)CSc1n[nH]c(C)n1 was read as G6PDH CS 4, DTT redox prof 0, p97 ATPase inh -5, TNAP inh noacc 1, TNAP inh hiacc -1 and TNAP act hi DEA 1.
`CCOC(=O)c1sc2nc(CN3CCN(c4cccc(C(F)(F)F)c4)CC3)[nH]c(=O)c2c1C` gave G6PDH CS -30, DTT redox prof 0, p97 ATPase inh -6, TNAP inh noacc -33, TNAP inh hiacc 1 and TNAP act hi DEA 1.
COc1cc(NCCCCCCCN)c2ncccc2c1 was read as G6PDH CS 53*, DTT redox prof 0, p97 ATPase inh 14, TNAP inh noacc 2, TNAP inh hiacc 13 and TNAP act hi DEA 0.9.
For COC(=O)Cc1cc(=O)[nH]c(Nc2nc3ccccc3o2)n1 the results were G6PDH CS -29, DTT redox prof 2, p97 ATPase inh 4, TNAP inh noacc 75*, TNAP inh hiacc -4 and TNAP act hi DEA 1.
`CS(=O)(=O)c1ccc(Sc2nc3ccccc3[nH]2)c([N+](=O)[O-])c1` gave G6PDH CS 2, DTT redox prof 2, p97 ATPase inh 4, TNAP inh noacc 0, TNAP inh hiacc 10 and TNAP act hi DEA 0.9.
`Cc1c2cc(O)c(=O)cc-2oc2cc(O)c(O)cc12` gave G6PDH CS 18, DTT redox prof 0, p97 ATPase inh 29*, TNAP inh noacc 57*, TNAP inh hiacc 18 and TNAP act hi DEA 0.8.
Screening COc1ccc(CCn2c(-c3ccc(OC)cc3)nc3c(c(=O)c4ccccc4n3C)c2=O)cc1 returned p97 ATPase inh 0.
For COc1ccc(-n2nc(C(=O)NCC(=O)NCC3COc4ccccc4O3)c3ccccc3c2=O)cc1 (stereo not drawn) the results were G6PDH CS -6, DTT redox prof -1, p97 ATPase inh 8, TNAP inh noacc -7, TNAP inh hiacc -1 and TNAP act hi DEA 1.
Screening Oc1ccc(F)c2cccnc12 returned G6PDH CS 65*, DTT redox prof 0, p97 ATPase inh -1, TNAP inh noacc -5, TNAP inh hiacc -6 and TNAP act hi DEA 1.1.
`Cc1ccc(-c2nnc(-n3ncc(C#N)c3N)c3ccccc23)cc1C` gave G6PDH CS -17, DTT redox prof 4, p97 ATPase inh 6, TNAP inh noacc -2, TNAP inh hiacc -3 and TNAP act hi DEA 1.
For Cc1ccc(SCC(=O)NC(=O)NCCC(C)C)c(C)c1 the results were G6PDH CS 4, DTT redox prof 0, p97 ATPase inh -2, TNAP inh noacc -6, TNAP inh hiacc -2 and TNAP act hi DEA 1.
`Cc1cc(N2CCC(C)CC2)nc(SCC(=O)c2ccccc2)n1` gave G6PDH CS 4, DTT redox prof 0, p97 ATPase inh -7, TNAP inh noacc -1, TNAP inh hiacc 0 and TNAP act hi DEA 1.
O=c1cc(-c2ccc(O)c(O)c2)oc2cc(O)c(C3OC(CO)C(O)C(O)C3O)c(O)c12 (stereo not drawn) was read as G6PDH CS 36, DTT redox prof 0, p97 ATPase inh 4, TNAP inh noacc 50, TNAP inh hiacc 10 and TNAP act hi DEA 0.9.
`CC1=C(CC(=O)c2ccc(Cl)cc2)C(=O)c2ccccc2C1=O` gave G6PDH CS 56*, DTT redox prof 2, p97 ATPase inh 6, TNAP inh noacc -6, TNAP inh hiacc -2 and TNAP act hi DEA 1.
For Cc1ccc(NC(=O)C2CCCN2S(=O)(=O)c2ccc(F)cc2)c(C)c1 (stereo not drawn) the results were G6PDH CS -6, DTT redox prof -1, p97 ATPase inh -7, TNAP inh noacc -1, TNAP inh hiacc 0 and TNAP act hi DEA 1.
Screening O=C(NNC(=O)c1ccc(O)cc1O)c1ccc(Cl)cc1 returned G6PDH CS -5, DTT redox prof 3, p97 ATPase inh 3, TNAP inh noacc 76*, TNAP inh hiacc 0 and TNAP act hi DEA 1.
`COc1ccc(C)cc1NC(=O)c1nn(C)cc1Br` gave p97 ATPase inh 1.
O=C(O)c1ccccc1C(=O)N1N=C2/C(=C/c3cccc([N+](=O)[O-])c3)CCCC2C1c1cccc([N+](=O)[O-])c1 (stereo not drawn) was read as G6PDH CS 0, DTT redox prof -1, p97 ATPase inh -5, TNAP inh noacc 79*, TNAP inh hiacc 3 and TNAP act hi DEA 1.
For O=C1C(C2=C(O)c3ccccc3C2=O)=Nc2ccccc21 the results were G6PDH CS 56*, DTT redox prof 0, p97 ATPase inh 3, TNAP inh noacc 1, TNAP inh hiacc -3 and TNAP act hi DEA 1.
Cc1ccccc1NC1=C/C(=N\S(=O)(=O)c2cccs2)c2ccccc2C1=O was read as G6PDH CS 55*, DTT redox prof 1, p97 ATPase inh 11, TNAP inh noacc 9, TNAP inh hiacc 18 and TNAP act hi DEA 0.8.
O=C(c1n[nH]c2ccccc12)N1CCCCC1 was read as G6PDH CS 1, DTT redox prof -1, p97 ATPase inh -5, TNAP inh noacc 82*, TNAP inh hiacc 0 and TNAP act hi DEA 1.
